Screens from PubChem BioAssay.
Compounds with a hit are over-represented: about 11% of the library has one in this group of screens.
Diaphorase inh: diaphorase inhibitors and chemical oxidizers, primary screen, counter-screen for diaphorase-coupled primary assays, biochemical, uHTS, resorufin fluorescence; hit rate 0.69% among 190,000; inhibition, % at 20 µM; diaphorase resazurin-to-resorufin fluorescence, NADH, 16 min; bacterial (C. kluyveri) enzyme, not human;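 active means primary screen inhibition at 20 µM above a set limit, cut at about 50% in these data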;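 further: plate controls were DMSO with full reaction for no effect and wells lacking NADH for full effect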
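System: Bacterial diaphorase enzyme (C. kluyveri) | Incubation: 16-min room-temperature incubation before reading | Benchmarks: No-NADH positive control and DMSO neutral control | Measured by: Resorufin fluorescence 544/590 nm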
WT yeast gro inh: growth inhibition of WT strain, primary screen, mitochondrial fusion inhibitor project, WT and mutant strains, chemical genetic; inhibition, % at 10 µM; hit rate 2.1% among 190,000; AID 1362, 2008; mitochondrial fusion phenotypic screen; in the data active means inhibition above about 58%; tested in S. cerevisiae
L major viab: Leishmania major promastigote growth inhibition, primary screen; AID 1063, 2008; inhibition, % at 10 µM; hit rate 9% among 200,000; Leishmania major promastigotes, resazurin fluorescence viability;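 further: promastigotes grown with compound for 44 hours at 28 °C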
Diaph act CS: compounds boosting diaphorase resazurin reduction – biochemical, uHTS, resorufin fluorescence, counter-screen for diaphorase-coupled primary assays, primary screen; Diaphorase/resazurin coupled assay, 16 min; hits give high values; 1 = vehicle wells, 0 = NADH-free wells; activation factor at 20 µM; hit rate 0.005% among 190,000; AID 1229, 2008;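 active means diaphorase activity raised at least twofold by the compound at 20 µM; inactive means activation factor below 2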
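Material: purified diaphorase enzyme from Clostridium kluyveri / Medium: HEPES pH 7.4 buffer with MgCl2 and Tween 20 / Schedule: enzyme reaction of 16 min at room temperature / Measured by: resorufin fluorescence, excitation 544 nm, emission 590 nm / Evaluation: rise in resorufin formation, marking diaphorase activation or chemical reduction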
G6PDH CS: L. mesenteroides G6PDH inhibitors, counter-screen for G6PDH-coupled screening assays, biochemical, Leuconostoc mesenteroides enzyme; inhibition, % at 5 µM; glucose-6-phosphate dehydrogenase [Leuconostoc mesenteroides]; AID 1020, 2008; hit rate 0.12% among 200,000; Purified L. mesenteroides G6PDH, diaphorase/resazurin coupled fluorescence, 45 min
Active calls of the source: *; · = no result shown. Unless noted, no stated cut-off is given here; in the data, active means inhibition above about 50%; inactive means the rest.

SMILES	Diaphorase inh	WT yeast gro inh	L major viab	Diaph act CS	G6PDH CS
COc1ccc(/C=N/n2c(-c3cccs3)n[nH]c2=S)cc1	64*	24	5	0.4	0
CCOc1cccc(OCCOCCN(C)C)c1	6	1	-5	0.9	3
CCc1ccc(-c2c(C)sc(NC(=O)C3CCC3)c2C#N)cc1	2	-13	50*	1	-6
C/C(N)=C(/C#N)C(=O)COC(=O)c1ccc(C)c(S(=O)(=O)N2CCCCC2)c1	6	-5	15	0.9	-2
Cc1cc(OCCN2CC(C)OC(C)C2)ccc1[N+](=O)[O-] (centres undefined)	10	-19	76*	0.9	0
CSC(=S)N/N=C(\C)c1ccccc1	33	65*	100*	0.7	3
COc1cc(CN2CCC(C(=O)N3CCC(C)CC3)CC2)cc(Br)c1O	36	8	82*	0.6	9
O=C(Nc1cccc(F)c1)c1cc(S(=O)(=O)NCCC2=CCCCC2)ccc1F	9	60*	14	0.9	-11
CC1=C(C(=O)Nc2ccccc2)C(c2cccc([N+](=O)[O-])c2)Nc2nc3ccccc3n21 (centres undefined)	8	-12	98*	0.9	5
COc1ccc(-c2nn(-c3ccccc3)cc2/C=N/NC(=O)c2cccc(S(=O)(=O)Nc3ccccc3Cl)c2)cc1	24	-16	81*	0.8	-20
Cc1ccc(-c2csc(N3CCC(NS(=O)(=O)c4ccc5c(c4)OCCO5)CC3)n2)cc1	17	52	6	0.8	6
c1ccc2c(-c3[nH]ncc3CNCCCn3ncc4ccccc43)cccc2c1	-7	4	77*	1.1	14
CO/N=C(\Cn1ncc(NC2CCCCC2)c(Br)c1=O)c1ccc(Cl)cc1	16	71*	6	0.8	0
O=C(Nc1ccccc1F)C(=Cc1sc(N2CCOCC2)nc1-c1ccccc1)C(=O)Nc1ccccc1F	14	-2	53*	0.9	-40
S=C(NCc1cccs1)NCC1CCCO1 (centres undefined)	9	9	-5	0.9	17
CN1CCN(S(=O)(=O)c2ccc(NC(=S)NC(=O)C(C)(C)C)cc2)CC1	9	0	-4	0.9	7
CCc1nc(C)cn1S(=O)(=O)c1cc(Cl)c(OC)cc1Cl	11	-5	43	0.9	14
Cc1cc(C)n(-c2nnc(N3CCN(c4ccc(F)cc4)CC3)nn2)n1	53*	15	8	0.5	2
CC12CCC(C(=O)N(Cc3ccccc3)Cc3ccccc3)(OC1=O)C2(C)C (centres undefined)	7	79*	72*	0.9	8
CC(O)CN=c1cc(-c2ccccc2)oc2ccc(Cl)cc12 (centres undefined)	-4	27	34	1	4
O=c1cc(-c2ccc(O)c(O)c2)oc2c(C3O[C@H](CO)[C@@H](O)[C@H](O)[C@H]3O)c(O)cc(O)c12 (some centres undefined)	49	14	0	0.5	36
C/C(=N\NC(=O)C1COc2ccccc2O1)c1ccccn1 (centres undefined)	11	49	99*	0.9	1
COc1cc2c(=O)c(-c3ccc(O)cc3)coc2cc1OC1OC(CO)C(O)C(O)C1O (centres undefined)	9	0	-6	0.9	22
CCC(C)c1ccccc1NC(=O)CN1CCN(C/C=C/c2ccccc2)CC1 (centres undefined)	18	58	96*	0.8	15
CC(C)COc1ccc(C(=O)OCCN2CCOCC2)cc1	12	-6	-1	0.9	16
SMILES	Diaphorase inh	WT yeast gro inh	L major viab	Diaph act CS	G6PDH CS
COC(=O)C(Cc1ccc(OC(=O)c2ccc(C)cc2)cc1)N1Cc2ccccc2C1=O (centres undefined)	22	25	-5	0.8	-10
COc1ccc(-n2c(N)c(C(=O)NCc3ccco3)c3nc4ccccc4nc32)cc1	54*	-21	5	0.5	1
CCOC(=O)c1c(/N=C/C2=C(O)CCCC2=O)sc(C)c1C	22	1	-4	0.8	-2
CC1CN(CCOc2ccc([N+](=O)[O-])cc2)CC(C)O1 (centres undefined)	22	-3	85*	0.8	7
CCCCNC(=O)CCn1c(=O)c2ccccc2n(CC(=O)NCCc2ccc(OC)c(OC)c2)c1=O	10	-3	-1	0.9	-1
COc1ccc(N(CCCN2C(=O)c3cccc4cccc(c34)C2=O)C(=O)c2cccnc2)cc1	58*	18	51*	0.4	8
CC1CCCN(C(=O)N2c3ccccc3Sc3ccccc32)C1 (centres undefined)	11	69*	5	0.9	-1
CCOC(=O)c1c(C)[nH]c(C)c1C(=O)COC(=O)/C=C/c1cccc(C(F)(F)F)c1	28	58*	59*	0.7	8
O=S(=O)(NC1c2cccc3cccc(c23)C1Sc1ncccn1)c1ccccc1 (centres undefined)	27	30	7	0.7	-11
Cc1ccc2c(c1)c1c3n2CCN=C3CCC1	14	0	-4	0.9	8
O=C(N/N=C/c1ccc(Cl)cc1)c1cc(-c2cccnc2)nc2ccccc12	-16	8	98*	1.2	-10
COc1ccc(C2c3c4c(n(C)c3CCN2C)CCN(C)C4c2ccc(OC)cc2)cc1 (centres undefined)	7	0	3	0.9	6
O=C(/C=C\c1ccccc1[N+](=O)[O-])Nc1ccccc1	15	10	-5	0.9	8
OCC1(Cc2cccc(C(F)(F)F)c2)CCN(Cc2cc3ccccc3o2)CC1	22	43	84*	0.8	3
Cc1cc(C)nc(NC(=NCCc2c[nH]c3ccccc23)NC(=O)Nc2cccc([N+](=O)[O-])c2)n1	5	27	4	1	15
CN1CCN(c2ccc([N+](=O)[O-])c(-n3nc(-c4ccccc4)c4ccccc4c3=O)c2)CC1	11	0	99*	0.9	9
S=C(Nc1ccc(Br)cc1)N1CCn2cccc2C1c1cccnc1 (centres undefined)	11	14	96*	0.9	-2
COc1ccccc1C(c1nnnn1Cc1ccccc1)N1CCN(c2nc3ccccc3s2)CC1 (centres undefined)	26	9	91*	0.7	4
COc1ccc(NC(=S)N(CCCN2CCCCCC2)Cc2cccs2)cc1	5	-4	97*	1	0
COc1ccc(C(=O)NNC(=O)CN2CCC(n3nnc4cc(F)ccc43)CC2)cc1	7	-12	50*	0.9	-9
NC(=O)CN1CCN(S(=O)(=O)c2ccc(Br)cc2)CC1	0	10	-7	1	8
OCCN1CCN(Cc2cc(Cl)c3cccnc3c2O)CC1	69*	-9	100*	0.3	53*
Cc1ccc(CNC(=O)[C@H](C)[C@H]2C[C@]2(C)[C@H](NC(=O)OCc2ccccc2)c2ccccc2)o1	13	9	7	0.9	22
Cc1ccc(OC(=O)c2cccc(C(=O)Oc3ccc(C)cn3)n2)nc1	40	20	-2	0.6	10
CCOc1ccccc1NC(=O)c1ccccc1NS(C)(=O)=O	7	12	-6	0.9	-23
